Only some compounds are listed: those with a hit (about 0.77% of all), similar ones and a draw of the others.
hIAP block: human IAP inhibition | actives 0.12% (n = 330,000) | purified IAP, CDP-Star luminescence, 30 min | inhibition, % at 10 µM | P09923;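 active = inhibition reaching a set limit with compound at 10 µM in the primary screen, cut at about 35% in these data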
Target sequence (P09923 whole entry, looked up): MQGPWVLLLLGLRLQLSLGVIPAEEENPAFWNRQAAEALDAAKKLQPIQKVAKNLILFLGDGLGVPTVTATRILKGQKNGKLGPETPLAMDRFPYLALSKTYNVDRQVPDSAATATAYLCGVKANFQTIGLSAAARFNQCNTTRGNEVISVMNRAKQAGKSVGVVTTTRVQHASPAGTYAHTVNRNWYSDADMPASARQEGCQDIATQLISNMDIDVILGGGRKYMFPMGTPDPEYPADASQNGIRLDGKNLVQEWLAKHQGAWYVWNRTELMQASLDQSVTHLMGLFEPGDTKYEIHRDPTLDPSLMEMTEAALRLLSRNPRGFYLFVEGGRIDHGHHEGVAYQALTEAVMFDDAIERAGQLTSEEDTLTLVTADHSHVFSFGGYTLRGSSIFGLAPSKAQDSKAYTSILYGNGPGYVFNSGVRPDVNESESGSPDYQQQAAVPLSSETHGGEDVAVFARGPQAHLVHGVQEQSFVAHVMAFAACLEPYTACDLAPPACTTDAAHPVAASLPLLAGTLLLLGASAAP
hIAP activ: increases human intestinal alkaline phosphatase activity; P09923; actives 0.16% (n = 330,000); purified human IAP, CDP-Star luminescence, 30 min; active compounds read high; 1 = vehicle-only enzyme, 0 = enzyme-free background; activation factor at 10 µM;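 active = activation factor of the enzyme at least 2-fold when tested at 20 µM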
bIAP act: increases bovine intestinal alkaline phosphatase activity; purified bovine IAP, CDP-star luminescence, 30 min; active compounds read high; fold of DMSO-control signal, blank-subtracted; activation factor at 20 µM; actives 0.17% (n = 200,000);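 active = activation factor of 2 or more at 20 µM, a signal rise over negative controls twice the positive control's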
mIAP act: mouse IAP activation. activation factor at 10 µM. AID 2805. muIAP, CDP-Star luminescence, 30 min; active compounds read high; 1 = vehicle-only enzyme signal, 0 = enzyme-free wells. actives 0.24% (n = 330,000);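 active = activation factor of at least 2 at 20 µM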
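also added = chemiluminescent substrate CDP-Star | test system = mouse IAP enzyme | signal = chemiluminescence readout | compound = DMSO-dissolved test compounds | incubation = 30 min at room temperature | benchmarks = DMSO wells, no-enzyme wells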
bIAP inhibitor: intestinal alkaline phosphatase (bovine) inhibition; purified bovine IAP, CDP-star luminescence, 30 min; 190,000 tested, under 10 active; inhibition, % at 20 µM;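 active = over 50% inhibition of intestinal alkaline phosphatase at 20 µM in the single-dose screen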
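System: purified bovine intestinal alkaline phosphatase (IAP) enzyme; Input: IAP diluted 1/65,000,000 in the well; Measured by: CDP-star luminescence signal; Compound dosing: 20 µM single dose; Incubation: 30 min reaction at room temperature.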
mIAP block: blocks mouse intestinal alkaline phosphatase; purified mouse IAP, CDP-Star luminescence, 30 min; inhibition, % at 10 µM; actives 0.2% (n = 330,000); AID 2806;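 active = inhibition of at least 40% at 10 µM in the primary screen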
Each line names hits and unclear results; the compound was inactive in the other large screens.

COc1ccc(CCNC(=O)CSc2cn(Cc3cccc(C)c3)c3ccccc23)cc1OC	mIAP act 2.2
CCCN(CCC)C(=O)CSc1nc2n[nH]c(C)c2c(=N)n1-c1ccc(OC)cc1	bIAP act 2.9
S=c1[nH]nc(COc2ccccc2)n1/N=C/C=C/c1ccccc1	none
COCCCNC(=O)CC1C[C@H](C(=O)N2CCOCC2)[C@@]2(CCC3CCCC3)c3[nH]c4ccc(OC)cc4c3CCN2C1=O (stereo partly specified)	none (no result: hIAP block, hIAP activ, bIAP act, bIAP inhibitor)
Cc1ccc(C(C)NC(=S)NC2CCCCC2)cc1C (stereo unspecified)	none (no result: bIAP act, bIAP inhibitor)
N#Cc1cc2c(nc1SCc1ccccc1)CCCCC2	none
CN(C)S(=O)(=O)c1cccc(NC(=S)NC23CC4CC(CC(C4)C2)C3)c1	mIAP act 2.7 (no result: bIAP act, bIAP inhibitor)
CC(C)=CCc1c(O)ccc(C2COc3c(CC=C(C)C)c(O)cc(O)c3C2=O)c1O (stereo unspecified)	none (no result: bIAP act, bIAP inhibitor)
CCOC(=O)c1sc(N=NC2=C(O)CCCC2=O)c(C(=O)OCC)c1C	mIAP block 40.0
CC[n+]1c(/C=C/N(C)c2ccccc2)oc2ccc(Cl)cc21	none
O=C1C2C3C=CC(C3)C2C(=O)N1c1cccc(-c2nc3ccccc3o2)c1 (stereo unspecified)	bIAP act 3.9
CCOc1ccccc1NC(=O)CCNS(=O)(=O)c1ccc2[nH]c(=O)oc2c1	none (no result: bIAP act, bIAP inhibitor)
Cc1ccc(NC(=O)N/C=C/c2ccc(Cl)cc2)cc1	mIAP act 2.31 (no result: bIAP inhibitor)
COc1ccc(/C=N/N2C(=O)CSC2=S)cc1Br	none (no result: bIAP act, bIAP inhibitor)
COc1ccc(/C=C(\NC(=O)c2ccc(OC)cc2)C(=O)Nc2ccccc2C(=O)O)cc1	none (no result: bIAP act, bIAP inhibitor)
CC(C)(C)NC(=O)C(c1ccc(F)cc1)N(Cc1ccccc1Cl)C(=O)c1ccn[nH]1 (stereo unspecified)	bIAP act 2.1
Cc1c(C(=O)O)sc2nc3n(c(=O)c12)CCC(C)CC3 (stereo unspecified)	mIAP block 41
COc1ccc(OC)c(NC(=S)NCCC(c2ccccc2)c2ccccc2)c1	mIAP act 2.6 (no result: bIAP act, bIAP inhibitor)
O=C(Nc1cccc(S(=O)(=O)NC2=NCCC2)c1)c1cn(-c2ccccc2)nc1-c1ccc(F)cc1	none (no result: bIAP act, bIAP inhibitor)
COc1ccc(C2Nc3ccc4ccccc4c3-c3c2c(=O)oc2ccccc32)cc1 (stereo unspecified)	bIAP act 3.5
CCc1ccc(C(C)NC(=S)NCc2ccc(F)cc2)cc1 (stereo unspecified)	mIAP act 2.09 (no result: bIAP act, bIAP inhibitor)
CC(Sc1nc(-c2ccc(F)cc2)cs1)C(=O)Nc1ccc(Cl)cn1 (stereo unspecified)	none
COC(=O)c1ccc(OCC(O)CN2C(=O)c3ccccc3S2(=O)=O)cc1 (stereo unspecified)	none
CCCCC(=O)c1ccc(O)cc1	none
O=C(CN(Cc1ccccc1)C(=O)CNS(=O)(=O)c1ccc(F)cc1)NCc1ccco1	none (no result: bIAP act, bIAP inhibitor)
Cc1c(CCOC(=O)C23CC4CC(CC(C)(C4)C2)C3)sc[n+]1CC(=O)c1ccccc1	mIAP block 43
CCCCN1C(=O)C2(NNc3ccccc3O2)c2ccccc21 (stereo unspecified)	bIAP act 2.7
CC(=O)c1cccc(NC(=S)NCc2ccccc2)c1	none (no result: bIAP act, bIAP inhibitor)
CCOC(=O)/C(N=Nc1sc(C(=O)OCC)c(C)c1C(=O)OCC)=C(\C)O	none
COc1cc(CNCc2ccccn2)ccc1OCc1ccc(Cl)cc1Cl	bIAP act 2.7
c1ccc(-c2nnc(-c3ccccc3)o2)cc1	none
Oc1ccc(-c2nc(-c3ccc(O)c(O)c3)cs2)cc1	hIAP block 38
O=C(NCCc1c[nH]c2ccccc12)Nc1cccc2ccccc12	mIAP act 2.32
CC1CCCCN1S(=O)(=O)c1ccc2c(c1)CCN2C(=O)C1CC1 (stereo unspecified)	none (no result: bIAP act, bIAP inhibitor)
Cn1cccc1CC(=O)NNC(=S)Nc1ccc(Cl)cc1	hIAP activ 2.1
Cc1cccc(NC(=S)NNC(=S)NCc2ccccc2)c1	none
COc1cc(/C=c2\s/c(=C(/C#N)C(=O)N3CCCC3)n(-c3ccccc3)c2=O)ccc1O	mIAP block 42 (no result: bIAP inhibitor)
Cc1ccc(NC(=O)c2ccc3c(c2)C(=O)N(c2ccccc2C)C3=O)nc1	none (no result: bIAP act, bIAP inhibitor)
CC(=O)NC(CC(=O)N(Cc1ccccc1)c1cccc(C)c1)c1ccccc1 (stereo unspecified)	none (no result: bIAP act, bIAP inhibitor)
CN(C)CCCNS(=O)(=O)c1ccc(N2CCC(c3ccc(Cl)cc3)=N2)cc1	bIAP act 2.2
COc1ccc2nc(SCC(=O)NC(C)c3ccccc3)[nH]c2c1 (stereo unspecified)	none (no result: bIAP act, bIAP inhibitor)
COc1ccc(Cc2nc3ccc(C(=O)NCc4ncc(C)[nH]4)cc3o2)cc1OC	mIAP block 49.7 (no result: bIAP act, bIAP inhibitor)
CCN(CCNC(=O)C1CCN(Cc2nc(-c3cccc(Cl)c3)oc2C)CC1)c1ccccc1	bIAP act 2.9
CCOCCCNC(=S)N1C2CCC1CC(NC(=O)Nc1ccc(C(=O)OCC)cc1)C2 (stereo unspecified)	mIAP act 2.2
COc1ccc(C(=O)NNC(=S)NC(=O)C(C)(C)C)cc1	hIAP activ 2.1
CN(C(=O)c1ccccc1)C1c2c(ccc3ccccc23)OCC1CO (stereo unspecified)	none (no result: bIAP act, bIAP inhibitor)
COc1cccc(CNC(=O)CCC2CCCN(C(=O)c3cc(C4CC4)[nH]n3)C2)c1 (stereo unspecified)	bIAP act 2.2
C1CCC(c2nn3c(-c4n[nH]c5c4CCC5)nnc3s2)CC1	bIAP act 4.3
CC(C)CNC(=S)NC1CC2CCCC(C1)N2Cc1cccs1 (stereo unspecified)	mIAP act 2.63
CCCCCOc1ccc(CSCCNC(=S)Nc2ccccc2)cc1	mIAP act 2.47
Cc1ccc(O)c(NC(=O)CSc2n[nH]c(-c3ccccc3)n2)c1	none (no result: bIAP act, bIAP inhibitor)
COc1cccc(NC2=NC3(CCCCC3)N=C(N)N2)c1	bIAP act 4.3
COc1cccc(NC(=O)Nc2ccncc2)c1	none
N#Cc1c(NC(=O)CSc2ncnc3sccc23)oc(-c2ccco2)c1-c1ccco1	mIAP block 69.8
O=C(Nc1ccccc1Cl)NC1(C(=O)NCC2CCCO2)CCCCC1 (stereo unspecified)	none (no result: bIAP act, bIAP inhibitor)
COc1ccc(OC)c(NC(=O)CN2C(=O)C(=O)N(Cc3ccccc3)C2=O)c1	none (no result: bIAP act, bIAP inhibitor)
CCOc1ccc(NC(=O)CN(C)C(=O)CCCOc2ccc(Cl)c(C)c2)cc1OCC	none (no result: bIAP act, bIAP inhibitor)
Cc1ccc(SCCNC(=S)Nc2ccc(C)c(C)c2)cc1	mIAP act 2.8
CC(=O)c1cccc(N(CC(=O)NC2CCCCC2)C(=O)Cn2nnc(-c3ccccc3)n2)c1	none (no result: bIAP act, bIAP inhibitor)
Cc1oc(S(=O)(=O)N2CCCCC2)cc1NC(=O)Nc1ccc(F)cc1	mIAP act 2.06 (no result: bIAP act, bIAP inhibitor)
O=S(=O)(Nc1cccc(-c2ccc3nncn3n2)c1)c1cc(F)ccc1F	none (no result: bIAP act, bIAP inhibitor)
